From ChEMBL document CHEMBL4270513, “Replacement of Arg with Nle and modified D-Phe in the core sequence of MSHs, Ac-His-D-Phe-Arg-Trp-NH2, leads to hMC1R selectivity and pigmentation” (Eur J Med Chem, 2018)
The source made the active and inactive calls. The rule behind the calls is not given here. Square brackets hold non-standard residues; d marks the D form. Peptide text beside a SMILES is read from it. dPhe(4-CF3) = N[C@H](Cc1ccc(C(F)(F)F)cc1)C(=O)O; dPhe(4-Br) = N[C@H](Cc1ccc(Br)cc1)C(=O)O; dPhe(4-Cl) = N[C@H](Cc1ccc(Cl)cc1)C(=O)O; dPhe(4-F) = N[C@H](Cc1ccc(F)cc1)C(=O)O; d2Nal = N[C@H](Cc1ccc2ccccc2c1)C(=O)O; Nle = CCCC[C@H](N)C(=O)O

Experiments:
Melanocortin receptor 3 [1] = target: T1, Melanocortin receptor 3 (Homo sapiens, UniProt P41968); assay: Displacement of [125I]-[Nle4,d-Phe7]-alpha-MSH from human MC3R expressed in HEK293 cells after 40 mins by gamma counting analysis; type: cell-based
[2] = target: T2, Melanocyte-stimulating hormone receptor (Homo sapiens, UniProt Q01726); assay: Displacement of [125I]-[Nle4,d-Phe7]-alpha-MSH from human MC1R expressed in HEK293 cells after 40 mins by gamma counting analysis; type: cell-based
Melanocortin receptor 5 [3] = target: T3, Melanocortin receptor 5 (Homo sapiens, UniProt P33032); assay: Displacement of [125I]-[Nle4,d-Phe7]-alpha-MSH from human MC5R expressed in HEK293 cells after 40 mins by gamma counting analysis; type: cell-based
[4] = target: T2, Melanocyte-stimulating hormone receptor; assay: Agonist activity at human MC1R expressed in HEK293 cells after 3 mins by cAMP assay; type: functional, cell-based
Melanocortin receptor 3 [5] = target: T1, Melanocortin receptor 3; assay: Agonist activity at human MC3R expressed in HEK293 cells after 3 mins by cAMP assay; type: functional, cell-based
Melanocortin receptor 5 [6] = target: T3, Melanocortin receptor 5; assay: Agonist activity at human MC5R expressed in HEK293 cells after 3 mins by cAMP assay; type: functional, cell-based
Melanocortin receptor 3 [7] = target: T1, Melanocortin receptor 3; assay: Displacement of [125I]-[Nle4,d-Phe7]-alpha-MSH from human MC3R expressed in HEK293 cells at 10 uM after 40 mins by gamma counting analysis relative to control; type: cell-based
Method in brief: (§1)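 Binding efficiency = maximal % displacement of [125I]-NDP-α-MSH observed at 10 μM peptide; 0% displacement at 10 μM scored as no binding.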

[8] = target: T2, Melanocyte-stimulating hormone receptor; assay: Displacement of [125I]-[Nle4,d-Phe7]-alpha-MSH from human MC1R expressed in HEK293 cells at 10 uM after 40 mins by gamma counting analysis relative to control; type: cell-based; method in brief: as §1
Melanocortin receptor 3 [9] = target: T1, Melanocortin receptor 3; assay: Agonist activity at human MC3R expressed in HEK293 cells at 10 uM after 3 mins by cAMP assay relative to MT-2; type: functional, cell-based
Method in brief: (§2)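 cAMP produced at a single 10 μM peptide concentration, expressed as % of the response to MT-II run as control; 0% accumulation reported as no activity.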

Melanocortin receptor 5 [10] = target: T3, Melanocortin receptor 5; assay: Displacement of [125I]-[Nle4,d-Phe7]-alpha-MSH from human MC5R expressed in HEK293 cells at 10 uM after 40 mins by gamma counting analysis relative to control; type: cell-based; method in brief: as §1
Melanocortin receptor 5 [11] = target: T3, Melanocortin receptor 5; assay: Agonist activity at human MC5R expressed in HEK293 cells at 10 uM after 3 mins by cAMP assay relative to MT-2; type: functional, cell-based; method in brief: as §2
[12] = target: T2, Melanocyte-stimulating hormone receptor; assay: Agonist activity at human MC1R expressed in HEK293 cells at 10 uM after 3 mins by cAMP assay relative to MT-2; type: functional, cell-based; method in brief: as §2
Melanocortin receptor 4 [13] = target: T4, Melanocortin receptor 4 (Homo sapiens, UniProt P32245); assay: Displacement of [125I]-[Nle4,d-Phe7]-alpha-MSH from human MC4R expressed in HEK293 cells after 40 mins by gamma counting analysis; type: cell-based
Melanocortin receptor 4 [14] = target: T4, Melanocortin receptor 4; assay: Agonist activity at human MC4R expressed in HEK293 cells after 3 mins by cAMP assay; type: functional, cell-based
Homo sapiens [15] = species on record: Homo sapiens; assay: Selectivity ratio of EC50 for human MC4R to EC50 for human MC1R
Homo sapiens [16] = species on record: Homo sapiens; assay: Selectivity ratio of EC50 for human MC5R to EC50 for human MC1R
Homo sapiens [17] = species on record: Homo sapiens; assay: Selectivity ratio of EC50 for human MC3R to EC50 for human MC1R
Anolis carolinensis = assay: Induction of pigmentation effect in lizard at 3 ug/g, ip at 1 hr post dose; type: functional, organism-based
Method in brief: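 Anolis carolinensis lizards, peptide dissolved in saline at 1 mM, single intraperitoneal dose of 3 μg/g body weight; vehicle-injected animals as control. Skin colour change versus pre-injection appearance scored visually and photographed, followed up to 24 h.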

T3 sequence (P33032 whole entry): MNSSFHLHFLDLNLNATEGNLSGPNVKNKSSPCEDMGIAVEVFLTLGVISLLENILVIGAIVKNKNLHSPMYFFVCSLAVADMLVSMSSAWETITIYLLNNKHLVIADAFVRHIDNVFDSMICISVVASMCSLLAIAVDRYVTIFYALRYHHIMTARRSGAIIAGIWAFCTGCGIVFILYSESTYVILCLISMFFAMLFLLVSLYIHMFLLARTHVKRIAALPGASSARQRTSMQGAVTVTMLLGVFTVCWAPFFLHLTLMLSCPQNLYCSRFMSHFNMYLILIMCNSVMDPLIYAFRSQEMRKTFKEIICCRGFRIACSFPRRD
T4 sequence (P32245 whole entry): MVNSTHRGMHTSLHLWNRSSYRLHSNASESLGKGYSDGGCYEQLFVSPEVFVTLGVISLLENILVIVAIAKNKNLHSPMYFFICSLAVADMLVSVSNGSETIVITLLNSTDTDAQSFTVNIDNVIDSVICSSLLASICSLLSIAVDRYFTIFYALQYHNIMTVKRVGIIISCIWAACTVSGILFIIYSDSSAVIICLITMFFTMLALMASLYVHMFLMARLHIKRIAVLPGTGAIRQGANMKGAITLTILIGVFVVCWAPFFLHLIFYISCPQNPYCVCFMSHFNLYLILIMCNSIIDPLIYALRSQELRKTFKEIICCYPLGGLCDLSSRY
T1 sequence (P41968 whole entry): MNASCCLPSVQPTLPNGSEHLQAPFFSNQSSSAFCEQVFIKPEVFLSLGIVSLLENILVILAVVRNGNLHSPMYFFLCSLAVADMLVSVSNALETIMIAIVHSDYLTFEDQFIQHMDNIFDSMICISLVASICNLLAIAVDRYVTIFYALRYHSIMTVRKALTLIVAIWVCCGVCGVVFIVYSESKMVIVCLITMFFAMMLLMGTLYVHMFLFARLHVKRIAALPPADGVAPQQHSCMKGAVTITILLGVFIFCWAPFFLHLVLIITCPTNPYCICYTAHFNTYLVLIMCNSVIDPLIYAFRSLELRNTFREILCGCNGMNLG

Row | Structure (SMILES) | IC50 (Melanocortin receptor 3 [1]) [nM] | IC50 [2] [nM] | IC50 (Melanocortin receptor 5 [3]) [nM] | EC50 [4] [nM] | EC50 (Melanocortin receptor 3 [5]) [nM] | EC50 (Melanocortin receptor 5 [6]) [nM] | %max (Melanocortin receptor 3 [7]) [%] | %max [8] [%] | Activity (Melanocortin receptor 3 [9]) [%] | %max (Melanocortin receptor 5 [10]) [%] | Activity (Melanocortin receptor 5 [11]) [%] | Activity [12] [%] | IC50 (Melanocortin receptor 4 [13]) [nM] | EC50 (Melanocortin receptor 4 [14]) [nM] | Ratio EC50 (Homo sapiens [15]) | Ratio EC50 (Homo sapiens [16]) | Ratio EC50 (Homo sapiens [17]) | Activity (Anolis carolinensis)
1 | CC(=O)N[C@@H](Cc1cnc[nH]1)C(=O)N[C@H](Cc1ccccc1)C(=O)N[C@@H](CCCN=C(N)N)C(=O)N[C@@H](Cc1c[nH]c2ccccc12)C(N)=O | 63 | 105 | 109 | 4.3 | 7.1 | 3.9 | – | – | – | – | – | – | – | – | – | – | – | –
2 | CC(=O)N[C@@H](Cc1cnc[nH]1)C(=O)N[C@H](Cc1ccccc1)C(=O)N[C@@H](CCCNC(=N)N)C(=O)N[C@@H](Cc1c[nH]c2ccccc12)C(N)=O | – | – | – | – | – | – | 100 | 100 | 100 | 100 | 63 | 100 | – | – | – | – | – | –
3 | CCCC[C@H](NC(=O)[C@@H](Cc1ccc2ccccc2c1)NC(=O)[C@H](Cc1cnc[nH]1)NC(C)=O)C(=O)N[C@@H](Cc1c[nH]c2ccccc12)C(N)=O (Ac-H[d2Nal][Nle]W-NH2) | > 1000 | > 1000 | – | 418 | 255 | – | 80 | 65 | 17 | 0 | 0 | 100 | > 1000 | 133 | – | – | – | –
4 | CCCC[C@H](NC(=O)[C@@H](Cc1ccccc1)NC(=O)[C@H](Cc1cnc[nH]1)NC(C)=O)C(=O)N[C@@H](Cc1c[nH]c2ccccc12)C(N)=O (Ac-H[dF][Nle]W-NH2) | > 1000 | 50 | 46 | 52 | 120 | 37 | 15 | 42 | 100 | 44 | 48 | 100 | 65 | 928 | – | – | – | –
5 | CCCC[C@H](NC(=O)[C@@H](Cc1ccc(Br)cc1)NC(=O)[C@H](Cc1cnc[nH]1)NC(C)=O)C(=O)N[C@@H](Cc1c[nH]c2ccccc12)C(N)=O (Ac-H[dPhe(4-Br)][Nle]W-NH2) | 224 | 154 | – | 11 | 57 | > 1000 | 51 | 61 | 93 | 0 | 33 | 100 | 53 | 36 | – | – | – | –
6 | CCCC[C@H](NC(=O)[C@@H](Cc1ccc(C(F)(F)F)cc1)NC(=O)[C@H](Cc1cnc[nH]1)NC(C)=O)C(=O)N[C@@H](Cc1c[nH]c2ccccc12)C(N)=O (Ac-H[dPhe(4-CF3)][Nle]W-NH2) | 90 | 339 | 37 | 10 | 252 | > 1000 | 62 | 49 | 85 | 37 | 44 | 100 | 835 | 407 | 41 | > 100 | 25 | Active
7 | CCCC[C@H](NC(=O)[C@@H](Cc1ccc(Cl)cc1)NC(=O)[C@H](Cc1cnc[nH]1)NC(C)=O)C(=O)N[C@@H](Cc1c[nH]c2ccccc12)C(N)=O (Ac-H[dPhe(4-Cl)][Nle]W-NH2) | > 1000 | 122 | – | 6.5 | 116 | 433 | 45 | 81 | 87 | 0 | 52 | 100 | > 1000 | 17 | – | – | – | –
8 | CCCC[C@H](NC(=O)[C@@H](Cc1ccc(F)cc1)NC(=O)[C@H](Cc1cnc[nH]1)NC(C)=O)C(=O)N[C@@H](Cc1c[nH]c2ccccc12)C(N)=O (Ac-H[dPhe(4-F)][Nle]W-NH2) | > 1000 | 243 | – | 25 | 315 | – | 13 | 33 | 100 | 0 | 0 | 100 | > 1000 | 280 | – | – | – | –
9 | CCCC[C@H](NC(=O)[C@@H](Cc1ccccc1)NC(=O)[C@@H]1CCCN1C(C)=O)C(=O)N[C@@H](Cc1c[nH]c2ccccc12)C(N)=O (Ac-P[dF][Nle]W-NH2) | > 1000 | – | – | – | – | – | 65 | 0 | 0 | 0 | 0 | 0 | – | – | – | – | – | –
10 | CCCC[C@H](NC(=O)[C@@H](Cc1ccc(Br)cc1)NC(=O)[C@@H]1CCCN1C(C)=O)C(=O)N[C@@H](Cc1c[nH]c2ccccc12)C(N)=O (Ac-P[dPhe(4-Br)][Nle]W-NH2) | > 1000 | 80 | – | > 1000 | > 1000 | – | 76 | 30 | 23.1 | 0 | 0 | 39 | 10 | – | – | – | – | –
11 | CCCC[C@H](NC(=O)[C@@H](Cc1ccc(C(F)(F)F)cc1)NC(=O)[C@@H]1CCCN1C(C)=O)C(=O)N[C@@H](Cc1c[nH]c2ccccc12)C(N)=O (Ac-P[dPhe(4-CF3)][Nle]W-NH2) | > 1000 | – | – | – | – | – | 33 | 0 | 0 | 0 | 0 | 0 | 2.1 | – | – | – | – | –
12 | CCCC[C@H](NC(=O)[C@@H](Cc1ccc(Cl)cc1)NC(=O)[C@@H]1CCCN1C(C)=O)C(=O)N[C@@H](Cc1c[nH]c2ccccc12)C(N)=O (Ac-P[dPhe(4-Cl)][Nle]W-NH2) | > 1000 | 1.9 | – | 3 | > 1000 | – | 35 | 18 | 23.1 | 0 | 0 | 63 | – | – | – | – | – | –
13 | CCCC[C@H](NC(=O)[C@@H](Cc1ccc(F)cc1)NC(=O)[C@@H]1CCCN1C(C)=O)C(=O)N[C@@H](Cc1c[nH]c2ccccc12)C(N)=O (Ac-P[dPhe(4-F)][Nle]W-NH2) | 46.8 | 0.74 | – | > 1000 | > 1000 | – | 35 | 28 | 56 | 0 | 0 | 46 | – | – | – | – | – | –
